Assay outcomes from PubChem BioAssay.
Rows were chosen to be rich in hits. Some 2.8% of all compounds tested hit in one or more screens of this group.
DENV2 CPE rescue = DENV2-induced cell death inhibition | CPE inhibition, % at 9.99 µM | 350,000 compounds, 1.7% hits | DENV2-infected cells, cytopathic effect rescue, plate reader; in the data active = CPE inhibition above about 20%, passing the limit was not always enough; inconclusive = no clear call, values can overlap the other calls; tested in BHK-21 cells;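 also: 0% = median of neutral control wells and 100% = median of positive control wells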
SIRT5 block = inhibitors of human sirtuin-5 desuccinylase; Purified SirT5, succinyl-peptide AMC, trypsin-coupled fluorescence; inhibition, % at 15 µM; AID 652115; 330,000 compounds, 1.1% hits; Q9NXA8; in the data active = inhibition above about 15%; inconclusive = no clear call, values can overlap the other calls
Target sequence (Q9NXA8 whole entry, looked up): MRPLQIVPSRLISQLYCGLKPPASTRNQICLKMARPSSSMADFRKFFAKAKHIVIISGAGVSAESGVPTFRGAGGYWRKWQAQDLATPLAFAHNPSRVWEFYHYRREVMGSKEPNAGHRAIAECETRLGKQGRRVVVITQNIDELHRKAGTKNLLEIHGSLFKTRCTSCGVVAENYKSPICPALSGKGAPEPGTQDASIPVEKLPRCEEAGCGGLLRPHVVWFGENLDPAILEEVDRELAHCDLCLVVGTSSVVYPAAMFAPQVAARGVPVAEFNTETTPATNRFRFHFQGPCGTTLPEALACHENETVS
E-sel inducer = induces E-selectin expression in human endothelial cells; P16581; HUVEC E-selectin immunofluorescence imaging; normalized: neutral wells 0, TNF-alpha wells 100; activation, % at 7.58 µM; 260,000 compounds, 0.37% hits; AID 686992;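 active = mean E-selectin-positive cell signal at least 10% of the positive control, reached in at least 60% of replicates, without over 20% cell loss; inconclusive = no rule given, readout overlaps actives, possibly toxicity-flagged; inactive = the rest, including those meeting only one limit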
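Read-out: % PE-positive cells | Test system: HUVEC | Doses: One compound dose added by pin transfer | Buffer or medium: EGM-2 over gelatin coat | Signal: Immunofluorescence imaging | Benchmarks: TNF-alpha, DMSO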
* marks the source's active call; other numbers are inactive results; u = inconclusive; x = not tested or not shown; ! = not confirmed by another sample.

SMILES	DENV2 CPE rescue	SIRT5 block	E-sel inducer
COc1ccccc1NC(=O)N1CC(=O)N2[C@@H](CO)[C@@H](c3ccc(C#Cc4ccc(F)cc4)cc3)[C@@H]2C1	2	3	0
O=C(C[C@H]1C[C@@H]2c3cc(NC(=O)Nc4ccccc4F)ccc3O[C@@H]2[C@H](CO)O1)NCC1CC1	-4	2	0
COc1ccc(CN2C[C@H](C)[C@H](OC)CN(C)C(=O)c3cc(NC(=O)c4nc5ccccc5s4)ccc3OC[C@@H]2C)cc1	22*	x	0
CO[C@H]1CN(C)C(=O)c2ccc(NC(=O)Cc3ccccc3)cc2OC[C@H](C)N(C(=O)c2ccccc2F)C[C@H]1C	4	6	0
COc1cccc(CNC(=O)C[C@H]2C=C[C@@H](NS(=O)(=O)c3ccccc3OC)[C@@H](CO)O2)c1	x	x	0
COc1ccccc1C(=O)N1C[C@@H]2[C@H](c3ccccc31)[C@H](CO)N2C(=O)C1CCCCC1	-2	-12	1
Cc1cc(Br)ccc1SCC(=O)OCC(O)=C(C#N)c1nc2ccccc2[nH]1	2	x	0
Cc1noc(C)c1S(=O)(=O)Nc1ccc2c(c1)C(=O)N([C@H](C)CO)C[C@@H](C)[C@@H](CN(C)Cc1ccc(C(=O)Nc3ccccc3N)cc1)O2	u	x	1
CC1(C(=O)NS(=O)(=O)c2ccccc2C(F)(F)F)CCN1C(=O)CCc1ccccc1 (stereo not drawn)	49*	2	0
Cc1ccc(S(=O)(=O)Nc2ccc3c(c2)C(=O)N([C@@H](C)CO)C[C@H](C)[C@@H](CN(C)C(=O)Nc2cccc4ccccc24)O3)cc1	1	-4	0
CCC(=O)N1CCCCN2[C@@H](CO)[C@@H](c3ccc(C#Cc4ccccc4F)cc3)[C@@H]2C1	u	-4	0
COc1ccc(S(=O)(=O)N(C)C[C@H]2OCc3cnnn3CCCC(=O)N([C@@H](C)CO)C[C@H]2C)cc1	64*!	0	0
COc1ccc(NC(=O)N(C)C[C@@H]2Oc3c(NS(=O)(=O)c4ccc(F)cc4)cccc3C(=O)N([C@@H](C)CO)C[C@@H]2C)cc1	-2	x	0
CC(C)c1ccccc1NC(=O)c1cnccn1	x	20*	x
O=S(=O)(c1ccccc1F)N1CC[C@@H]2[C@H](CO)Nc3ccc(-c4ccccc4)cc3[C@@H]21	24*	8	1
COc1ccc(NC(=O)N(C)C[C@@H]2Oc3ccc(NS(=O)(=O)c4c(C)noc4C)cc3C(=O)N([C@@H](C)CO)C[C@@H]2C)cc1	27*	1	25
O=C(C1CCOCC1)N1CC(=O)N2[C@H](C1)[C@@H](c1ccc(C#CC3CCCC3)cc1)[C@@H]2CO	7	5	-1
O=C1CSC(c2ccccc2)N1c1ccc(-c2ccccc2)cc1 (stereo not drawn)	12	2	x
COc1ccc(NC(=O)N[C@H]2CC[C@H](CCn3cc(-c4ccccc4)nn3)O[C@@H]2CO)cc1	37*	-5	0
CCc1ccc2c(F)cccc2n1	60*	-1	0
COc1ccc(NC(=O)CCn2c(=S)[nH]c3ccccc3c2=O)cc1	4	-8	x
CCC(=O)N1CCC2(CC1)CN(C(=O)Nc1ccc(F)cc1)[C@H](CO)c1c2c2ccc(OC)cc2n1C	7	2	0
Cc1ccc(S(=O)(=O)N(C)C[C@@H]2OCCCC[C@@H](C)Oc3ccc(NS(=O)(=O)c4ccc(F)cc4)cc3C(=O)N([C@H](C)CO)C[C@@H]2C)cc1	5	4	0
COc1ccc(S(=O)(=O)Nc2ccc3c(c2)C(=O)N([C@@H](C)CO)C[C@H](C)[C@@H](CN(C)C(=O)Nc2ccc(C(F)(F)F)cc2)OCCCC[C@H](C)O3)cc1	106*	11	0
